Measured values reported in BindingDB's records for doi:10.1021/jm00089a022 (Warner-Lambert, 1992).

How the values were obtained:
[1] = target: T1, 3-hydroxy-3-methylglutaryl-coenzyme A reductase (Homo sapiens, UniProt P04035); test: ChEBML_80349
T1 sequence (P04035 whole entry): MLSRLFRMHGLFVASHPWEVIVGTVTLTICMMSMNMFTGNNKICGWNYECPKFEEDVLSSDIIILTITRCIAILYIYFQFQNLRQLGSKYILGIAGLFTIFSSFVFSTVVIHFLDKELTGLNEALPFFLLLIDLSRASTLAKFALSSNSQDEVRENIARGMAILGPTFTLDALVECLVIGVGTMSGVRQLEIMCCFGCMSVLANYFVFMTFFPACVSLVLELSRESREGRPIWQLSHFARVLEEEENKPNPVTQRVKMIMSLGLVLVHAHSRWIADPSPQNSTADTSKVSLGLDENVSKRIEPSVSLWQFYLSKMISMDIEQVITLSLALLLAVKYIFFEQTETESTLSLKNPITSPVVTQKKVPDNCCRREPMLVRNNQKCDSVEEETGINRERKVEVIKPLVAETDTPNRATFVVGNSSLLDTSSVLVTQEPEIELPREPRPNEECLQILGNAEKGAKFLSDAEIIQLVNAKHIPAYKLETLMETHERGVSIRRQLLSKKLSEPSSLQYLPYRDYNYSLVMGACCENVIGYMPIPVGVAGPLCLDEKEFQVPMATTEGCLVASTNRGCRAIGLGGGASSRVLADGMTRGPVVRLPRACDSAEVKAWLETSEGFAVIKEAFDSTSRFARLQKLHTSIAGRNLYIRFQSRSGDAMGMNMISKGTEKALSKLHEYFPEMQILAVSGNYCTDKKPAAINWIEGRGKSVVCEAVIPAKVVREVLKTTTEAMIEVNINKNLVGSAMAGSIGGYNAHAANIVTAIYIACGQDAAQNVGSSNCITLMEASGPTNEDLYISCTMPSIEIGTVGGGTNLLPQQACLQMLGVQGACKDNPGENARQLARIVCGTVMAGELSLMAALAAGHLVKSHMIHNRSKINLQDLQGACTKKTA
Description: (§1) Tested in vitro for the inhibition of HMG-CoA reductase from partially purified microsomal preparations.

[2] = target: T1, 3-hydroxy-3-methylglutaryl-coenzyme A reductase; test: as §1
Method in brief: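 Lactones saponified to the 3,5-dihydroxy acids before assay. Inhibition of partially purified microsomal HMG-CoA reductase. Each inhibitor concentration assayed in triplicate.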

| SMILES | IC50 [1] [nM] | IC50 [2] [nM] |
| --- | --- | --- |
| CC(C)c1nn(-c2nc3ccccc3s2)c(-c2ccc(F)cc2)c1/C=C/[C@@H](O)C[C@@H](O)CC(=O)O | 59 | – |
| CC(C)c1nn(-c2ccc3ccccc3n2)c(-c2ccc(F)cc2)c1/C=C/[C@@H](O)C[C@@H](O)CC(=O)O | 62 | – |
| CC(C)c1nn(-c2ccccn2)c(-c2ccc(F)cc2)c1/C=C/[C@@H](O)C[C@@H](O)CC(=O)O | – | 24 |
| CC(C)c1nn(-c2ccccn2)c(-c2ccc(F)cc2)c1CCC(O)C[C@@H](O)CC(=O)O (some centres undefined) | 110 | – |

Continued, values first:

| IC50 [1] [nM] | IC50 [2] [nM] | SMILES |
| --- | --- | --- |
| 17 | – | O=C(O)C[C@H](O)C[C@H](O)/C=C/c1c(C(F)(F)F)nn(-c2ccccn2)c1-c1ccc(F)cc1 |
| 40 | – | CC(C)c1nn(-c2ccccc2)c(-c2ccc(F)cc2)c1CCC(O)C[C@@H](O)CC(=O)O (some centres undefined) |
| 7 | – | CC(C)c1nn(-c2cnccn2)c(-c2ccc(F)cc2)c1/C=C/[C@@H](O)C[C@@H](O)CC(=O)O |
| 7 | – | CC(C)c1nn(-c2ccccc2)c(-c2ccc(F)cc2)c1/C=C/[C@@H](O)C[C@@H](O)CC(=O)O |
| 20 | – | CC[C@H](C)C(=O)O[C@H]1C[C@@H](C)C=C2C=C[C@H](C)[C@H](CCC(O)C[C@@H](O)CC(=O)O)[C@H]21 (some centres undefined) |
